{"source": "ChEMBL document CHEMBL3596186", "about": "“Synthesis and biological evaluation of diarylthiazole derivatives as antimitotic and antivascular agents with potent antitumor activity” (Bioorg Med Chem, 2015)", "key": {"[1]": {"tested_on": "HepG2", "experiment": "Cell cycle arrest in human HepG2 cells assessed as accumulation at G1 phase at 1 uM after 24 hrs by flow cytometry (reference value: 62.74%)", "type": "functional"}, "[2]": {"tested_on": "HepG2", "experiment": "Induction of apoptosis in human HepG2 cells assessed as early apoptotic cells at 0.5 uM after 48 hrs by annexin V/propidium iodide staining-based flow cytometry (reference value: 0.87%)", "type": "functional"}, "[3]": {"tested_on": "HepG2", "experiment": "Induction of apoptosis in human HepG2 cells assessed as viable cells at 0.5 uM after 48 hrs by annexin V/propidium iodide staining-based flow cytometry (reference value: 89.8%)", "type": "functional", "conditions": "HepG2, 48 h, read-out: Activity"}, "[4]": {"tested_on": "HepG2", "experiment": "Induction of apoptosis in human HepG2 cells assessed as late apoptotic cells at 1 uM after 48 hrs by annexin V/propidium iodide staining-based flow cytometry (reference value: 3.74%)", "type": "functional"}, "[5]": {"tested_on": "HUVEC", "experiment": "Antiproliferative activity against HUVEC after 48 hrs by MTT assay", "type": "cell-based", "conditions": "Homo sapiens", "procedure,_shortened": "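HUVECs isolated from umbilical cord veins and grown in EBM-2 with growth factors at 37 °C, 5% CO2. Log-phase cells at 40,000-50,000 cells/mL exposed to a compound dilution series for 48 h. MTT added for 3 h, formazan dissolved in DMSO, absorbance read at 570 nm. IC50 taken from percent growth versus untreated control.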"}, "[6]": {"tested_on": "HUVEC", "experiment": "Antivascular activity against HUVEC assessed as inhibition of tube formation after 8 hrs by Matrigel assay", "type": "functional, cell-based", "conditions": "Homo sapiens", "procedure,_shortened": "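Wells of prechilled plates coated with Matrigel and solidified 45 min at 37 °C. HUVECs (1 × 10^4) in EBM-2 containing compound (125-500 nM) seeded onto the gel and incubated 8 h at 37 °C. Capillary networks photographed at 100×; tubule numbers and line lengths counted manually.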"}, "[7]": {"tested_on": "HCT-116", "experiment": "Antitumor activity against human HCT116 cells xenografted in ip dosed Balb/c athymic nude mouse assessed as tumor growth inhibition administered daily", "type": "functional, organism-based", "procedure,_shortened": "(§1)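 Female Balb/C athymic nude mice, 5-6 weeks old, implanted s.c. in the right flank with HCT116 cells in 100 µL HBSS. Tumor volume (π/6 × L × W²) and body weight measured every 2 days. Inhibition = (1 − treated/control tumor weight) × 100%.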"}, "[8]": {"tested_on": "HCT-116", "experiment": "Antitumor activity against human HCT116 cells xenografted in Balb/c athymic nude mouse assessed as tumor growth inhibition at 20 mg/kg, ip administered daily after 42 days", "type": "functional", "conditions": "HCT-116, ip, 1008 h, read-out: TGI", "procedure,_shortened": "as §1"}, "[9]": {"tested_on": "Mus musculus", "experiment": "Toxicity in Balb/c athymic nude mouse xenografted with human SKOV3 cells assessed as loss in body weight at 20 to 50 mg/kg, ip administered daily", "type": "organism-based, SK-OV-3", "conditions": "in vivo", "procedure,_shortened": "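Female Balb/C athymic nude mice, 5-6 weeks old, carrying s.c. right-flank SK-OV-3 xenografts started from cells in HBSS. At about 100 mm3, groups of 6 received vehicle, 5-FU 10 mg/kg, or test agent i.p. daily. Body weight was measured every two days.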"}, "[10]": {"experiment": "Inhibition of pig microtubule polymerization after 30 mins by turbidimetric assay", "design": "species or system Sus scrofa", "procedure,_shortened": "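Porcine-brain MAP-rich tubulin at 3 mg/mL preincubated 30 min at 4 °C in 0.1 M PIPES pH 6.9, 2 mM MgCl2, 0.5 mM EGTA. Compounds added 2 min before the run, then 1 mM GTP. Turbidity followed kinetically at 340 nm at 37 °C; assembly IC50 derived by Hamel's method.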"}, "[11]": {"tested_on": "A549", "experiment": "Antiproliferative activity against human taxol-resistant A549 cells after 48 hrs by MTT assay", "type": "functional, cell-based", "conditions": "A549, 48 h", "procedure,_shortened": "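MCF-7/ADR (doxorubicin-resistant) and A549/T (taxol-resistant) cells in RPMI-1640 with 10% FBS and penicillin/streptomycin. Log-phase cells at 40,000-50,000 cells/mL exposed to graded concentrations for 48 h. MTT 3 h, DMSO solubilization, absorbance 570 nm. IC50 from percent growth versus untreated control; mean ± SEM of ≥3 independent experiments.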"}, "[12]": {"tested_on": "MCF7", "experiment": "Resistance ratio, ratio of IC50 for human doxorubicin-resistant MCF7 cells to IC50 for human MCF7 cells", "type": "functional", "procedure,_shortened": "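MTT assay: log-phase cells at 40,000-50,000 cells/mL in RPMI-1640 with 10% FBS, exposed to graded concentrations for 48 h, then MTT 3 h, DMSO solubilization, absorbance at 570 nm. IC50 from growth versus untreated control, at least three independent experiments. Ratio = resistant-line IC50 / parental-line IC50.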"}, "[13]": {"tested_on": "NCI-H1975", "experiment": "Resistance ratio, ratio of IC50 for human gefitinib-resistant NCI-H1975 cells to IC50 for human HCC827 cells", "type": "functional"}, "[14]": {"tested_on": "HCT-116", "experiment": "Cell cycle arrest in human HCT116 cells assessed as accumulation at G1 phase at 0.5 uM after 24 hrs by flow cytometry (reference value: 53.98%)", "type": "functional"}, "[15]": {"tested_on": "HCT-116", "experiment": "Cell cycle arrest in human HCT116 cells assessed as accumulation at S phase at 1 uM after 24 hrs by flow cytometry (reference value: 25.66%)", "type": "functional"}, "[16]": {"tested_on": "HCT-116", "experiment": "Induction of apoptosis in human HCT116 cells assessed as viable cells at 0.5 uM after 24 hrs by annexin V/propidium iodide staining-based flow cytometry (reference value: 92%)", "type": "functional", "conditions": "HCT-116, 24 h, read-out: Activity"}, "[17]": {"tested_on": "HCT-116", "experiment": "Induction of apoptosis in human HCT116 cells assessed as necrotic cells at 1 uM after 24 hrs by annexin V/propidium iodide staining-based flow cytometry (reference value: 3.49%)", "type": "functional"}, "[18]": {"tested_on": "HCT-116", "experiment": "Induction of apoptosis in human HCT116 cells assessed as viable cells at 1 uM after 24 hrs by annexin V/propidium iodide staining-based flow cytometry (reference value: 92%)", "type": "functional", "conditions": "HCT-116, 24 h, read-out: Activity"}, "[19]": {"tested_on": "HCT-116", "experiment": "Induction of apoptosis in human HCT116 cells assessed as viable cells at 0.2 uM after 48 hrs by annexin V/propidium iodide staining-based flow cytometry (reference value: 92%)", "type": "functional", "conditions": "HCT-116, 48 h, read-out: Activity"}, "[20]": {"tested_on": "HCT-116", "experiment": "Induction of apoptosis in human HCT116 cells assessed as early apoptotic cells at 0.5 uM after 48 hrs by annexin V/propidium iodide staining-based flow cytometry (reference value: 2.83%)", "type": "functional", "procedure,_shortened": "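HCT116 cells treated with compound or DMSO for 24 or 48 h, trypsinized, washed twice in PBS and dual-stained with annexin-V and PI. Analysed by flow cytometry: early apoptotic cells scored as annexin-V+/PI−, late apoptotic cells as annexin-V+/PI+.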"}, "[21]": {"tested_on": "HCT-116", "experiment": "Induction of apoptosis in human HCT116 cells assessed as necrotic cells at 1 uM after 48 hrs by annexin V/propidium iodide staining-based flow cytometry (reference value: 3.49%)", "type": "functional"}, "[22]": {"tested_on": "HCT-116", "experiment": "Induction of apoptosis in human HCT116 cells assessed as viable cells at 1 uM after 48 hrs by annexin V/propidium iodide staining-based flow cytometry (reference value: 92%)", "type": "functional", "conditions": "HCT-116, 48 h, read-out: Activity"}, "[23]": {"tested_on": "HepG2", "experiment": "Cell cycle arrest in human HepG2 cells assessed as accumulation at G1 phase at 0.5 uM after 24 hrs by flow cytometry (reference value: 62.74%)", "type": "functional"}}, "data": [{"smiles": "CCOc1ccc(-c2nc(N)sc2-c2cc(OC)c(OC)c(OC)c2)cc1", "values": [{"measurement": "Activity", "setting": "[1]", "value": 8.69, "unit": "%"}, {"measurement": "Activity", "setting": "[2]", "value": 65.3, "unit": "%"}, {"measurement": "viability at 0.5 µM", "setting": "[3]", "value": 29.6, "unit": "%"}, {"measurement": "Activity", "setting": "[4]", "value": 2.67, "unit": "%"}, {"measurement": "IC50", "setting": "[5]", "value": 40.2, "unit": "nM"}, {"measurement": "Activity", "setting": "[6]", "value": "Dose-dependent effect"}, {"measurement": "Activity", "setting": "[7]", "value": "Dose-dependent effect"}, {"measurement": "inhibition in vivo at 20 mg/kg", "setting": "[8]", "value": 49.5, "unit": "%"}, {"measurement": "Activity", "setting": "[9]", "value": "Toxic"}, {"measurement": "IC50", "setting": "[10]", "value": 2740, "unit": "nM"}, {"measurement": "IC50", "setting": "[11]", "value": 43, "unit": "nM"}, {"measurement": "Ratio IC50", "setting": "[12]", "value": 1.9}, {"measurement": "Ratio IC50", "setting": "[13]", "value": 2.24}, {"measurement": "Activity", "setting": "[14]", "value": 11.45, "unit": "%"}, {"measurement": "Activity", "setting": "[15]", "value": 7.71, "unit": "%"}, {"measurement": "viability at 0.5 µM", "setting": "[16]", "value": 74.5, "unit": "%"}, {"measurement": "Activity", "setting": "[17]", "value": 3.15, "unit": "%"}, {"measurement": "viability at 1 µM", "setting": "[18]", "value": 62.1, "unit": "%"}, {"measurement": "viability at 0.2 µM", "setting": "[19]", "value": 31.1, "unit": "%"}, {"measurement": "Activity", "setting": "[20]", "value": 40.3, "unit": "%"}, {"measurement": "Activity", "setting": "[21]", "value": 4.06, "unit": "%"}, {"measurement": "viability at 1 µM", "setting": "[22]", "value": 20.2, "unit": "%"}, {"measurement": "Activity", "setting": "[23]", "value": 30.08, "unit": "%"}]}]}
